Data reported in ChEMBL document CHEMBL1131243, “Structure-activity relationships of the 7-substituents of 5,4'-diamino-6,8,3'-trifluoroflavone, a potent antitumor agent” (J Med Chem, 1998).

Key:
HeLa = assay: In vitro cytotoxicity against HeLa S3 cell lines, treated for 3 days then uptake of neutral red dye was measured; assay type: functional, cell-based; details: Homo sapiens, 72 h
MCF7 = assay: In vitro cytotoxicity against MCF-7 cell lines, treated for 3 days then uptake of neutral red dye was measured; assay type: functional, cell-based; details: Homo sapiens, MCF7, 72 h
Mus musculus [1] = assay: Compound was tested for percentage Body weight change in vivo against MCF-7 cells implanted into Nude Mice, Dosage 25(mg/kg); assay type: functional, MCF7
In short: (§1)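 Female nude mice carried MCF-7 implants, with tumor growth stimulated by estradiol propionate given on the first dosing day. Mice with tumors of 25–200 mm³ were selected 20 days after transplantation (n = 5). Compound was given orally on days 0–4 and 7–11. Tumor length and width were measured on days 0, 4, 7, 11, 14 and 18. T/C is V/V0 treated over control; body weight change in %.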

Mus musculus [2] = assay: Ratio of tumor growth rate of the drug-treated group relative to that of the control group at a dose of 25 mg/kg; assay type: functional; in short: as §1
Mus musculus [3] = assay: Compound was tested for percentage Body weight change in vivo against MCF-7 cells implanted into Nude Mice, Dosage 3.1(mg/kg); assay type: functional, MCF7; in short: as §1
Mus musculus [4] = assay: Compound was tested for percentage Body weight change in vivo against MCF-7 cells implanted into Nude Mice, Dosage 6.3(mg/kg); assay type: functional, MCF7; in short: as §1
Mus musculus [5] = assay: Compound was tested for percentage Body weight change in vivo against MCF-7 cells implanted into Nude Mice, Dosage 12.5(mg/kg); assay type: functional, MCF7; in short: as §1
Mus musculus [6] = assay: Ratio of tumor growth rate of the drug-treated group relative to that of the control group at a dose of 6.3 mg/kg; assay type: functional; in short: as §1
Mus musculus [7] = assay: Ratio of tumor growth rate of the drug-treated group relative to that of the control group at a dose of 12.5 mg/kg; assay type: functional; in short: as §1
Mus musculus [8] = assay: Ratio of tumor growth rate of the drug-treated group relative to that of the control group at a dose of 3.1 mg/kg; assay type: functional; in short: as §1
Mus musculus [9] = assay: Compound was tested for percentage Body weight change in vivo against MCF-7 cells implanted into Nude Mice, Dosage 50(mg/kg); assay type: functional, MCF7; in short: as §1
Mus musculus [10] = assay: Ratio of tumor growth rate of the drug-treated group relative to that of the control group at a dose of 50 mg/kg; assay type: functional; in short: as §1
Mus musculus [11] = assay: Ratio of tumor growth rate of the drug-treated group relative to that of the control group at a dosw of 25 mg/kg; assay type: functional; in short: as §1
Mus musculus [12] = assay: Compound was tested for percentage Body weight change in vivo against MCF-7 cells implanted into Nude Mice, Dosage (mg/kg); assay type: functional, MCF7; in short: as §1
Mus musculus [13] = assay: Ratio of tumor growth rate of the drug-treated group relative to that of the control group at a dosw of 50 mg/kg; assay type: functional; in short: as §1
Mus musculus [14] = assay: Compound was tested for percentage Body weight change in vivo against MCF-7 cells implanted into Nude Mice, Dosage 50 (mg/kg); assay type: functional, MCF7; in short: as §1
Mus musculus [15] = assay: Compound was tested for percentage Body weight change in vivo against MCF-7 cells implanted into Nude Mice, Dosage 63(mg/kg); assay type: functional, MCF7; details: in the assay text read “Dosage 6.3(mg/kg)” for “Dosage 63(mg/kg)”; in short: as §1
Mus musculus [16] = assay: Ratio of tumor growth rate of the drug-treated group relative to that of the control group at a dosw of 63 mg/kg; assay type: functional; details: dose 6.3 mg/kg; in the assay text read “6.3 mg/kg” for “63 mg/kg”; in short: as §1
HeLa S3 (Homo sapiens) = assay: Compound was tested for in vitro Cytotoxicity against HeLa S3 cell lines which were treated for 3 days and uptake of neutral red dye was measured; details: HeLa S3, 72 h
Mus musculus [17] = assay: Ratio of tumor growth rate of the drug-treated group relative to that of the control group at a dosw of 6.3 mg/kg; assay type: functional; in short: as §1
Mus musculus [18] = assay: Compound was tested for percentage Body weight change in vivo against MCF-7 cells implanted into Nude Mice, Dosage 25 (mg/kg); assay type: functional, MCF7; in short: as §1

Row | SMILES | IC50 (HeLa) | IC50 (MCF7) | other results
1 | CN(C)CCOc1c(F)c(N)c2c(=O)cc(-c3ccc(N)c(F)c3)oc2c1F | 1.5 µM | 1.4 µM | –
2 | CCCCCCCCCC(=O)OCc1c(F)c(N)c2c(=O)cc(-c3ccc(N)c(F)c3)oc2c1F | > 100 µM | 0.1 µM | Body weight change (Mus musculus [1]): -5%; T/C min (Mus musculus [2]): 13%
3 | CCCCCCCCCCCCCCCCCC(=O)OCc1c(F)c(N)c2c(=O)cc(-c3ccc(N)c(F)c3)oc2c1F | > 100 µM | > 10 µM | Body weight change (Mus musculus [1]): -4.8%; T/C min (Mus musculus [2]): 20%
4 | Nc1ccc(-c2cc(=O)c3c(N)c(F)c(C(=O)O)c(F)c3o2)cc1F | > 100 µM | > 10 µM | –
5 | Nc1ccc(-c2cc(=O)c3c(N)c(F)c(N)c(F)c3o2)cc1F | 19 µM | 0.0077 µM | Body weight change (Mus musculus [3]): 5.7%; Body weight change (Mus musculus [4]): -13%; Body weight change (Mus musculus [5]): -22%; T/C min (Mus musculus [6]): 26%; T/C min (Mus musculus [7]): 18%; T/C min (Mus musculus [8]): 55%
6 | CC(=O)OCc1c(F)c(N)c2c(=O)cc(-c3ccc(N)c(F)c3)oc2c1F | 4.9 µM | 0.026 µM | Body weight change (Mus musculus [9]): -4.5%; Body weight change (Mus musculus [1]): -5.9%; T/C min (Mus musculus [2]): 6.1%; T/C min (Mus musculus [10]): 11%
7 | CN(C)Cc1c(F)c(N)c2c(=O)cc(-c3ccc(N)c(F)c3)oc2c1F | 8.9 µM | 0.072 µM | Body weight change (Mus musculus [1]): -17%; T/C min (Mus musculus [11]): 16%
8 | CCC(=O)OCc1c(F)c(N)c2c(=O)cc(-c3ccc(N)c(F)c3)oc2c1F | 69 µM | 0.13 µM | Body weight change (Mus musculus [12]): -2.4%; T/C min (Mus musculus [2]): 79%
9 | COCc1c(F)c(N)c2c(=O)cc(-c3ccc(N)c(F)c3)oc2c1F | > 100 µM | 0.046 µM | Body weight change (Mus musculus [9]): 0%; T/C min (Mus musculus [13]): 89%
10 | CCOC(=O)c1c(F)c(N)c2c(=O)cc(-c3ccc(N)c(F)c3)oc2c1F | > 100 µM | 1.4 µM | –
11 | Cc1c(F)c(N)c2c(=O)cc(-c3ccc(N)c(F)c3)oc2c1F [AMINOFLAVONE] | > 100 µM | 0.013 µM | Body weight change (Mus musculus [4]): -8.7%; Body weight change (Mus musculus [5]): -11%; T/C min (Mus musculus [6]): 55%; T/C min (Mus musculus [7]): 11%
12 | NCc1c(F)c(N)c2c(=O)cc(-c3ccc(N)c(F)c3)oc2c1F | 8.8 µM | 0.026 µM | Body weight change (Mus musculus [14]): -11%; Body weight change (Mus musculus [15]): -5.8%; Body weight change (Mus musculus [1]): -8.5%; T/C min (Mus musculus [13]): 1.1%; T/C min (Mus musculus [2]): 11%; T/C min (Mus musculus [16]): 60%
13 | CCCCCC(=O)OCc1c(F)c(N)c2c(=O)cc(-c3ccc(N)c(F)c3)oc2c1F | 34 µM | 0.16 µM | Body weight change (Mus musculus [4]): -5.9%; Body weight change (Mus musculus [1]): -7.9%; Body weight change (Mus musculus [5]): -8.4%; T/C min (Mus musculus [6]): 27%; T/C min (Mus musculus [7]): 7.9%; T/C min (Mus musculus [2]): 0.8%
14 | CCCCCCOCc1c(F)c(N)c2c(=O)cc(-c3ccc(N)c(F)c3)oc2c1F | > 100 µM | 7.1 µM | –
15 | CCCCCC(=O)NCc1c(F)c(N)c2c(=O)cc(-c3ccc(N)c(F)c3)oc2c1F | – | 0.34 µM | Body weight change (Mus musculus [9]): 0%; T/C min (Mus musculus [10]): 76%; IC50 (HeLa S3 (Homo sapiens)): > 100 µM
16 | CN(C)CCCOCc1c(F)c(N)c2c(=O)cc(-c3ccc(N)c(F)c3)oc2c1F | 12 µM | > 10 µM | –
17 | CCCOCc1c(F)c(N)c2c(=O)cc(-c3ccc(N)c(F)c3)oc2c1F | 78 µM | 1.2 µM | –
18 | C[S+]([O-])c1c(F)c(N)c2c(=O)cc(-c3ccc(N)c(F)c3)oc2c1F (stereo not given) | > 100 µM | 2.5 µM | –

Row | SMILES | IC50 (HeLa) | IC50 (MCF7) | other results
19 | Nc1ccc(-c2cc(=O)c3c(N)c(F)c(CO)c(F)c3o2)cc1F | 24 µM | 0.062 µM | Body weight change (Mus musculus [9]): -6.7%; Body weight change (Mus musculus [1]): -4%; T/C min (Mus musculus [2]): 17%; T/C min (Mus musculus [10]): 1.6%
20 | CCc1c(F)c(N)c2c(=O)cc(-c3ccc(N)c(F)c3)oc2c1F | > 100 µM | 0.13 µM | –
21 | CN(C)c1c(F)c(N)c2c(=O)cc(-c3ccc(N)c(F)c3)oc2c1F | > 100 µM | 0.039 µM | Body weight change (Mus musculus [5]): -19%; T/C min (Mus musculus [7]): 39%
22 | CN(C)CCOCc1c(F)c(N)c2c(=O)cc(-c3ccc(N)c(F)c3)oc2c1F | 4.6 µM | > 10 µM | Body weight change (Mus musculus [9]): -7.9%; T/C min (Mus musculus [13]): 57%
23 | [N-]=[N+]=Nc1c(F)c(N)c2c(=O)cc(-c3ccc(N)c(F)c3)oc2c1F | 1.2 µM | 0.46 µM | –
24 | C[N+](C)(C)Cc1c(F)c(N)c2c(=O)cc(-c3ccc(N)c(F)c3)oc2c1F | 32 µM | 3.1 µM | –
25 | CCCCCCc1c(F)c(N)c2c(=O)cc(-c3ccc(N)c(F)c3)oc2c1F | 21 µM | > 10 µM | –
26 | Nc1ccc(-c2cc(=O)c3c(N)c(F)c(O)c(F)c3o2)cc1F | > 100 µM | > 10 µM | –
27 | Nc1ccc(-c2cc(=O)c3c(N)c(F)c(Br)c(F)c3o2)cc1F | > 100 µM | 0.16 µM | –
28 | CN(C)CC(=O)OCc1c(F)c(N)c2c(=O)cc(-c3ccc(N)c(F)c3)oc2c1F | 9.2 µM | 0.026 µM | Body weight change (Mus musculus [9]): -11%; Body weight change (Mus musculus [4]): -4.8%; Body weight change (Mus musculus [1]): -9%; T/C min (Mus musculus [17]): 68%; T/C min (Mus musculus [2]): 4%; T/C min (Mus musculus [10]): 1%
29 | CSc1c(F)c(N)c2c(=O)cc(-c3ccc(N)c(F)c3)oc2c1F | > 100 µM | 0.19 µM | –
30 | Nc1ccc(-c2cc(=O)c3c(N)c(F)cc(F)c3o2)cc1F | > 100 µM | 0.04 µM | Body weight change (Mus musculus [18]): -7.4%; T/C min (Mus musculus [2]): 11%
31 | COc1c(F)c(N)c2c(=O)cc(-c3ccc(N)c(F)c3)oc2c1F | 34 µM | 0.1 µM | –
32 | CS(=O)(=O)c1c(F)c(N)c2c(=O)cc(-c3ccc(N)c(F)c3)oc2c1F | > 100 µM | > 10 µM | –
33 | CN(C)CCC(=O)OCc1c(F)c(N)c2c(=O)cc(-c3ccc(N)c(F)c3)oc2c1F | 11 µM | 0.019 µM | Body weight change (Mus musculus [1]): -12%; T/C min (Mus musculus [11]): 4.1%
34 | CCCCc1c(F)c(N)c2c(=O)cc(-c3ccc(N)c(F)c3)oc2c1F | > 100 µM | 8.8 µM | –
35 | Nc1ccc(-c2cc(=O)c3c(N)c(F)c(Cl)c(F)c3o2)cc1F | > 100 µM | 0.21 µM | –
36 | CN(C)CCCC(=O)OCc1c(F)c(N)c2c(=O)cc(-c3ccc(N)c(F)c3)oc2c1F | 4.5 µM | 0.029 µM | Body weight change (Mus musculus [1]): -8.4%; T/C min (Mus musculus [11]): 15%
